# Activity calls are given as the source filed them. The rule behind the calls is not given here.
# How the values were obtained:
# D(3) dopamine receptor = D(3) dopamine receptor (Homo sapiens, UniProt P35462); test: Agonist activity at human recombinant dopamine D3 receptor expressed in CHO cells assessed as inhibition of forskolin-stimulated cAMP accumulation; assay type: functional, cell-based
# D(2) dopamine receptor = D(2) dopamine receptor (Homo sapiens, UniProt P14416); test: Agonist activity at human recombinant dopamine D2 receptor expressed in rat pituitary cells assessed as inhibition of forskolin-stimulated cAMP accumulation; assay type: functional, cell-based, Pituitary gland cell
# Sequence of D(2) dopamine receptor (P14416 whole entry): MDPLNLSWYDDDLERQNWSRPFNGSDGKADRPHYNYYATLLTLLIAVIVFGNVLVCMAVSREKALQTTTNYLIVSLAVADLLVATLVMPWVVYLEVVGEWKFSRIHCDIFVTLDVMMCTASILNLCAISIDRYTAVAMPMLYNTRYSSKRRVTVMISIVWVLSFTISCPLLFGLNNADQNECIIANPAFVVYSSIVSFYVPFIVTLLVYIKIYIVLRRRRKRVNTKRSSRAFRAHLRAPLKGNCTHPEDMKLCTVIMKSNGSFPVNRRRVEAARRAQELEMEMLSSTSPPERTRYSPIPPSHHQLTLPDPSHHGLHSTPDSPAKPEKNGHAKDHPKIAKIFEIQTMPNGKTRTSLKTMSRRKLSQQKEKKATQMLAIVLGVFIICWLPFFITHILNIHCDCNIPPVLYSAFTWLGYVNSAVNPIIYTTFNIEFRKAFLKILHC
# Histamine H1 receptor = Histamine H1 receptor (Homo sapiens, UniProt P35367); test: Binding affinity to human histamine H1 receptor
# Sequence of Histamine H1 receptor (P35367 whole entry): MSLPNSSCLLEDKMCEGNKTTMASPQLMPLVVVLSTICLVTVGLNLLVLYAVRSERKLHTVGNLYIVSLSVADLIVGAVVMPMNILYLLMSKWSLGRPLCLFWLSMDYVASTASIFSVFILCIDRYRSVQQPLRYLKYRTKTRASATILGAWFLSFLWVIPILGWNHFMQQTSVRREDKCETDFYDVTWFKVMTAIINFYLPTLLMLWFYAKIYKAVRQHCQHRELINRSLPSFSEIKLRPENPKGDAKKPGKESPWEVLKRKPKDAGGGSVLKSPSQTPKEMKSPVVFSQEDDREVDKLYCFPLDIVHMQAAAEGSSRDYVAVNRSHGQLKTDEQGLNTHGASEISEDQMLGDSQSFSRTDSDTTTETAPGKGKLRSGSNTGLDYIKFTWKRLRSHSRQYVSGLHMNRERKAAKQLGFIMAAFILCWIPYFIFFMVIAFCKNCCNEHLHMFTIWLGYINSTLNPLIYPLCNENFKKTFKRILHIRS
# Canis familiaris [1] = test: Toxicity in sc dog assessed as hypotensive effects upto […]; assay type: organism-based, Canis lupus familiaris; conditions: in vivo
# [2] = Tmax in dog at 0.3 mg/kg; assay type: ADME, organism-based, Canis lupus familiaris; parameters: dose 0.3 mg/kg; conditions: in vivo
# Outline: (§1)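 Dogs, male (n = 2) and female (n = 2). Compound freshly prepared in saline. The intravenous reference was a 10-min infusion at 3 ml/kg/h of a 0.2 mg/ml solution, giving a final dose of 0.1 mg/kg. Intranasal doses of 0.1 and 0.3 mg/kg were given as 100 µl into one nostril by spray device.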
# D(1B) dopamine receptor = D(1B) dopamine receptor (Homo sapiens, UniProt P21918); test: Binding affinity to dopamine D5 receptor
# Sequence of D(1B) dopamine receptor (P21918 whole entry): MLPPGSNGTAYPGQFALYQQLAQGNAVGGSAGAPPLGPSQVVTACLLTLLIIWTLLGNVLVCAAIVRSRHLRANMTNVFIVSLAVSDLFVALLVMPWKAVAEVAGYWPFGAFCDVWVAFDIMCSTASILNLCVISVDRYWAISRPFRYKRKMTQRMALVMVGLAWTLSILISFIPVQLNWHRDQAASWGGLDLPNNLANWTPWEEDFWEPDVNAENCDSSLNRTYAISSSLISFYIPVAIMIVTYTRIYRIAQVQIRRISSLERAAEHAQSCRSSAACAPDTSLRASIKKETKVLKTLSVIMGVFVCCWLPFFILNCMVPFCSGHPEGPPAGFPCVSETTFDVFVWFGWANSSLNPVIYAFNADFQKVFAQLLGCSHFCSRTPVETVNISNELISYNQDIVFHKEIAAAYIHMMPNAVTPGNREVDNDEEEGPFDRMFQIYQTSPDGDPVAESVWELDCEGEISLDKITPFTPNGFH
# Outline: (§2)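 Broad commercial ligand-binding panel profiling, including dopamine D1 and D5 receptors; reported as IC50.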
# [3] = target: T1, 5-hydroxytryptamine receptor 1A (Homo sapiens) (UniProt P08908); test: Binding affinity to human 5HT1A receptor at 100 nM
# T1 sequence (whole entry): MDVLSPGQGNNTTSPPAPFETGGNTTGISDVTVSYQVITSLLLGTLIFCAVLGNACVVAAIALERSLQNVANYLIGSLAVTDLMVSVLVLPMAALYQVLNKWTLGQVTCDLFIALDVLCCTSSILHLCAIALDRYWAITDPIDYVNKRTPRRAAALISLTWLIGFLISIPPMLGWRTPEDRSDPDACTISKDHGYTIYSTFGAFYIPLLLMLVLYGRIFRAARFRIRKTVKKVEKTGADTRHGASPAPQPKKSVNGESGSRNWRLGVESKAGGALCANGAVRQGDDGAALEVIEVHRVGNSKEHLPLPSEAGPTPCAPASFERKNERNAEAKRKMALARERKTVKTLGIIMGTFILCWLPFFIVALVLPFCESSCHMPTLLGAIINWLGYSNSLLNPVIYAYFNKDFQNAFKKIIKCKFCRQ
# Outline: (§3)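 Single-concentration binding screen in the Cerep wide ligand profile panel at the human 5HT1A receptor. Read-out is percent binding activity at each test concentration.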
# Canis familiaris [4] = test: Effect on male erectile dysfunction in sc dosed dog; assay type: functional, Canis lupus familiaris
# Outline: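 Animal models of male erectile dysfunction, with multiple subcutaneous dosing; ED50 expressed as free drug concentration.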
# [5] = Half life in dog at 0.3 mg/kg; assay type: ADME, organism-based, Canis lupus familiaris; parameters: dose 0.3 mg/kg; conditions: in vivo; outline: as §1
# [6] = target: T2, Alpha-2A adrenergic receptor (Homo sapiens, UniProt P08913); test: Binding affinity to human alpha-2A adrenergic receptor
# T2 sequence (P08913 whole entry): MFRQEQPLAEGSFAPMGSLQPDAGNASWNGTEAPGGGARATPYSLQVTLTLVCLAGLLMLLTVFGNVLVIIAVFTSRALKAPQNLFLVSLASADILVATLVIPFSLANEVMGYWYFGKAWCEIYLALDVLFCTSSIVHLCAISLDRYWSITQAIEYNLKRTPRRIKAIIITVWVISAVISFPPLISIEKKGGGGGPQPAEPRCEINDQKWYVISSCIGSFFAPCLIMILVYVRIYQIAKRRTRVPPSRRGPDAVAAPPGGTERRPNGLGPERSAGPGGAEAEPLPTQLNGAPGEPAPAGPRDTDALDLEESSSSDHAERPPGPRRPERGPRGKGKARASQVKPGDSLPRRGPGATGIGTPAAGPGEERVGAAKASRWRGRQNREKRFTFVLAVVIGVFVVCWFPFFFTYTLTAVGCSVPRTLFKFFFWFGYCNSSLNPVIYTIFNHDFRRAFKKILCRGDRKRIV
# [7] = Intranasal bioavailability in rat at 2 mg/kg; assay type: ADME, organism-based; conditions: in vivo, inhaled or intranasal
# Outline: (§4)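 Rat study: compound freshly prepared in saline. An intravenous reference dose of 1 mg/kg was given as a bolus. Intranasal doses of 0.5 and 2 mg/kg were given as 20 µl into one nostril by pipette.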
# [8] = Apparent permeability across Caco-2 cells at 1 uM; assay type: ADME, cell-based; conditions: human
# [9] = Half life in rat at 2 mg/kg administered by intranasal route; assay type: ADME, organism-based; parameters: dose 2 mg/kg; conditions: in vivo, inhaled or intranasal; outline: as §4
# [10] = target: T3, Muscarinic acetylcholine receptor M1 (Homo sapiens, UniProt P11229); test: Binding affinity to human muscarinic M1 receptor
# T3 sequence (P11229 whole entry): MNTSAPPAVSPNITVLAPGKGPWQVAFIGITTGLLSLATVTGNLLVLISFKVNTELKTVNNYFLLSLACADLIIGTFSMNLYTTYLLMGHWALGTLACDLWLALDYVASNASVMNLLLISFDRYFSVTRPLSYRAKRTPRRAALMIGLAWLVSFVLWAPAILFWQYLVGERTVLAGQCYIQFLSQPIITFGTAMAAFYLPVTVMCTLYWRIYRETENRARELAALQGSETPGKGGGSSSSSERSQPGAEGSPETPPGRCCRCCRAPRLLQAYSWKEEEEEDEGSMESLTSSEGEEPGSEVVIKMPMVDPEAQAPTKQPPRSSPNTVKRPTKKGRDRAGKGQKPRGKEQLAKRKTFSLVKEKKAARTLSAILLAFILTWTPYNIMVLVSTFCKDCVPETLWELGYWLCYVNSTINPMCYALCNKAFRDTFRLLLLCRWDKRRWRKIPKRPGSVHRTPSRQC
# [11] = target: Voltage-gated inwardly rectifying potassium channel KCNH2 (Homo sapiens, UniProt Q12809); test: Displacement of dofetilide from hERG
# Sequence of Voltage-gated inwardly rectifying potassium channel KCNH2 (Q12809 whole entry): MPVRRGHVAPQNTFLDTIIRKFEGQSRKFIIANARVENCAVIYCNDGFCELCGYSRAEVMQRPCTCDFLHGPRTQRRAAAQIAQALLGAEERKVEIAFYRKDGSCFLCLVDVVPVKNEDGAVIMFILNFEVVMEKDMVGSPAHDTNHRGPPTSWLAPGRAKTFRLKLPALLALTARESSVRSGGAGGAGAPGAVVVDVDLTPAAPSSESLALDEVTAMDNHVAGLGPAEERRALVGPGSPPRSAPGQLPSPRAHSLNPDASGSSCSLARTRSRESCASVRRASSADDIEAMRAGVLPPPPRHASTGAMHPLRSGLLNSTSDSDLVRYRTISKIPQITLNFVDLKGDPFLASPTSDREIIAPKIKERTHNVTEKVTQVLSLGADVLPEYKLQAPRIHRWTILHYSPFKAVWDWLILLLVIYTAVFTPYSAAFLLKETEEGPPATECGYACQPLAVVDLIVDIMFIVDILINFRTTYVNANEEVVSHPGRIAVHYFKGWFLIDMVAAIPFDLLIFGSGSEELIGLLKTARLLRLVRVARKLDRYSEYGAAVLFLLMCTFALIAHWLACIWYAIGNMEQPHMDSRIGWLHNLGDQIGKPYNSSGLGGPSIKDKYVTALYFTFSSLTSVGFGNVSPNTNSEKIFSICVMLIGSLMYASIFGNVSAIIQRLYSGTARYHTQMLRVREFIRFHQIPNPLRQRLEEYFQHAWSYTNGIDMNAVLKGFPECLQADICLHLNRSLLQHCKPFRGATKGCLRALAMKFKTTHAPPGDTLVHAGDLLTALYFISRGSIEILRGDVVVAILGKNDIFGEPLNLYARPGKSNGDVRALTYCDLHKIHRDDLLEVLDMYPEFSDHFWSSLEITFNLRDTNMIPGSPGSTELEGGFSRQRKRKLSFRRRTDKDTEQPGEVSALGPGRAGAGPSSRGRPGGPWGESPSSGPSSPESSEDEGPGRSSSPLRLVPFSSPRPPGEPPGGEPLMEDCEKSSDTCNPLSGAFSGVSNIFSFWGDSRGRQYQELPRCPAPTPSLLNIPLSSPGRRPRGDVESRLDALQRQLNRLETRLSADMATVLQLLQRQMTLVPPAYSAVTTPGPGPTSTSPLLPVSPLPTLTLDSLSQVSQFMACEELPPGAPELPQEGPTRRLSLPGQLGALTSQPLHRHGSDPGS
# [12] = Solubility of the compound; assay type: physicochemical
# [13] = Protein binding in human plasma; assay type: ADME, cell-free; conditions: read-out: PB (converted)
# [14] = Protein binding in rat plasma; assay type: ADME, cell-free; conditions: read-out: PB (converted)
# [15] = target: T4, 5-hydroxytryptamine receptor 1A (Homo sapiens, UniProt P08908); test: Antagonist activity at human recombinant 5HT1A receptor; assay type: functional
# T4 sequence (P08908 whole entry): T1 sequence (whole entry)
# [16] = target: T1, 5-hydroxytryptamine receptor 1A (Homo sapiens); test: Binding affinity to human 5HT1A receptor at 10 uM; outline: as §3
# [17] = target: T1, 5-hydroxytryptamine receptor 1A (Homo sapiens); test: Agonist activity at human recombinant 5HT1A at 1 uM; assay type: functional
# Canis familiaris [18] = test: Toxicity in sc dog assessed as nausea upto […]; assay type: organism-based, Canis lupus familiaris; conditions: in vivo
# Canis familiaris [19] = test: Toxicity in sc dog assessed as emesis upto […]; assay type: organism-based, Canis lupus familiaris; conditions: in vivo
# [20] = Intranasal bioavailability in dog at 0.3 mg/kg; assay type: ADME, organism-based, Canis lupus familiaris; conditions: in vivo, inhaled or intranasal; outline: as §1
# [21] = target: 5-hydroxytryptamine receptor 2A (Rattus norvegicus, UniProt P14842); test: Binding affinity to rat 5HT2A receptor
# Sequence of 5-hydroxytryptamine receptor 2A (P14842 whole entry): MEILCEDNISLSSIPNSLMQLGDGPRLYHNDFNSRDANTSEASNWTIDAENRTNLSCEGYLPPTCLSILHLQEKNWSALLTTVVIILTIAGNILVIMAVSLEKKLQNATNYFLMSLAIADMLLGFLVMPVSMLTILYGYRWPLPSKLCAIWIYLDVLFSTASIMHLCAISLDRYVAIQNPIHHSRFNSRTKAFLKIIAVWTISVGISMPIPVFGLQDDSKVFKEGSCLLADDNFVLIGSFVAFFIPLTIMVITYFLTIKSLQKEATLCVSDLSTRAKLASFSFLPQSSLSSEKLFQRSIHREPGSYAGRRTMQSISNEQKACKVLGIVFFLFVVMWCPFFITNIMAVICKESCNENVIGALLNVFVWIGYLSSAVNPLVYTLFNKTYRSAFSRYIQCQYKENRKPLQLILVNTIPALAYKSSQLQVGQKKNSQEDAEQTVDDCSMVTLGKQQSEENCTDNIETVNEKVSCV
# [22] = Protein binding in dog plasma; assay type: ADME, cell-free, Canis lupus familiaris; conditions: read-out: PB (converted)
# D(1A) dopamine receptor = D(1A) dopamine receptor (Homo sapiens, UniProt P21728); test: Binding affinity to dopamine D1 receptor; outline: as §2
# Sequence of D(1A) dopamine receptor (P21728 whole entry): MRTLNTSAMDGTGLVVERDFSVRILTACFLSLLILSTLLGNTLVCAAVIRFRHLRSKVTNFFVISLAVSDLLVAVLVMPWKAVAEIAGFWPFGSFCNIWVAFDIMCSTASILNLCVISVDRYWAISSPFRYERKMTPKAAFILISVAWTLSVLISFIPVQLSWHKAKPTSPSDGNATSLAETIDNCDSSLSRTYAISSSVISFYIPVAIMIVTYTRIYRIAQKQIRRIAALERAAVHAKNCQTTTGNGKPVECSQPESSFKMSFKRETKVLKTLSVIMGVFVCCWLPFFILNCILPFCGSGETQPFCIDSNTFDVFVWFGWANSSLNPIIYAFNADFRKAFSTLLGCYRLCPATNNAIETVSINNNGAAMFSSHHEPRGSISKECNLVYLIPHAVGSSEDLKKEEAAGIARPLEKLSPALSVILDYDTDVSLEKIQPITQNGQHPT
# [23] = Stability in rat hepatocytes; assay type: ADME, cell-based, Liver, Hepatocyte
# Outline: (§5)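 Rat, dog and human hepatocyte incubations; read-out was the disappearance half-life of parent compound, in minutes.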
# [24] = Stability in dog hepatocytes; assay type: ADME, cell-based, Liver, Hepatocyte; outline: as §5
# [25] = target: T5, Alpha-1A adrenergic receptor (Rattus norvegicus, UniProt P43140); test: Binding affinity to rat alpha-1A adrenergic receptor
# T5 sequence (P43140 whole entry): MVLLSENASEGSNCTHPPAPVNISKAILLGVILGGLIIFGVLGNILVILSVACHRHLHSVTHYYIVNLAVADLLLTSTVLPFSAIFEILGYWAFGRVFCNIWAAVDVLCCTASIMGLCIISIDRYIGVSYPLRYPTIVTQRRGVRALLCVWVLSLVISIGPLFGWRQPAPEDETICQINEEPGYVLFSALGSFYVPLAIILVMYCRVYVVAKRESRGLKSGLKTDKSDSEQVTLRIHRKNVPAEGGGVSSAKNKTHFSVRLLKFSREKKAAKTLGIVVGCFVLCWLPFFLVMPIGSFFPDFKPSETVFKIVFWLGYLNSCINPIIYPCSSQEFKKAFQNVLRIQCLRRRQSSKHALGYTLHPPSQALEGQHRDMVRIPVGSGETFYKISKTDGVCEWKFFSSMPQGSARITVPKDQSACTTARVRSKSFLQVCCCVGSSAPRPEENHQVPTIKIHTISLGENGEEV
# [26] = Distribution coefficient, log D at pH 7.4; assay type: physicochemical; conditions: octanol/water
# [27] = Stability in human hepatocytes; assay type: ADME, cell-based, Liver, Hepatocyte; outline: as §5
# [28] = Dissociation constant, pKa of the compound; assay type: physicochemical
# [29] = Tmax in rat at 2 mg/kg administered by intranasal route; assay type: ADME, organism-based; parameters: dose 2 mg/kg; conditions: in vivo, inhaled or intranasal; outline: as §4
# [30] = Clearance in human; assay type: ADME, organism-based; conditions: in vivo
# [31] = Clearance in rat; assay type: ADME, organism-based; conditions: in vivo
# Sequence of D(3) dopamine receptor (P35462 whole entry): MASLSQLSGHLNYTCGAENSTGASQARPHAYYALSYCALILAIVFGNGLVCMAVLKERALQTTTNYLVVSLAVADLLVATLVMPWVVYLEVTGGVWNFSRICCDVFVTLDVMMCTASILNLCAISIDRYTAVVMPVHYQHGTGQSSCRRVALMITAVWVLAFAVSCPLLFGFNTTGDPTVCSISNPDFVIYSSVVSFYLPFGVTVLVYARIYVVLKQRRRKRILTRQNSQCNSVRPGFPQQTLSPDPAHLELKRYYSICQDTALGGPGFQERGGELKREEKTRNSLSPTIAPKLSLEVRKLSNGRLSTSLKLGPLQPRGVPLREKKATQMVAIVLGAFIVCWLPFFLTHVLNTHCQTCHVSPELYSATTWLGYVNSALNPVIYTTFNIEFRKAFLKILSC
structure (smiles),measurement,setting,value
CCCN1CCO[C@@H](c2cccc(O)c2)C1,EC50,D(3) dopamine receptor,> 5000 nM
same,EC50,D(2) dopamine receptor,> 10000 nM
CCCN1CCOC(c2cccc(O)c2)C1 (centres undefined),EC50,D(3) dopamine receptor,27 nM
same,EC50,D(2) dopamine receptor,> 10000 nM
Oc1cccc(C2CNCCO2)c1 (centres undefined),EC50,D(3) dopamine receptor,864 nM
same,EC50,D(2) dopamine receptor,7200 nM
CCCN1CCO[C@H](c2cccc(O)c2)C1,Ki,Histamine H1 receptor,> 2000 nM
same,Activity,Canis familiaris [1],Non-toxic
same,Tmax,[2],5 min
same,IC50,D(1B) dopamine receptor,> 10000 nM
same,Activity,[3],16%
same,ED50,Canis familiaris [4],0.2 nM
same,half-life,[5],96 min
same,Ki,[6],> 1000 nM
same,bioavailability,[7],20%
same,EC50,D(3) dopamine receptor,8 nM
same,Emax,D(3) dopamine receptor,> 90%
same,Papp at 1 µM,[8],38 ×10⁻⁶ cm/s
same,half-life,[9],18 min
same,Ki,[10],> 1000 nM
same,Ki,[11],> 4000 nM
same,solubility,[12],> 1000 mg/mL
same,fraction unbound,[13],0.35
same,fraction unbound,[14],0.59
same,IC50,[15],> 20000 nM
same,Activity,[16],95%
same,Activity,[17],inactive
same,Activity,Canis familiaris [18],Non-toxic
same,Activity,Canis familiaris [19],Non-toxic
same,bioavailability,[20],33%
same,Ki,[21],970 nM
same,fraction unbound,[22],0.24
same,IC50,D(1A) dopamine receptor,> 10000 nM
same,half-life,[23],28 min
same,half-life,[24],18 min
same,Ki,[25],> 1000 nM
same,logD,[26],1
same,half-life,[27],61 min
same,EC50,D(2) dopamine receptor,> 10000 nM
same,pKa,[28],7.4
same,Tmax,[29],5 min
CCCN1CCOC(c2cccc(C(N)=O)c2)C1 (centres undefined),EC50,D(3) dopamine receptor,> 1000 nM
CCCN1CCOC(c2cc(O)cc(O)c2)C1 (centres undefined),EC50,D(3) dopamine receptor,37 nM
CCCN1CCOC(c2cccc(CO)c2)C1 (centres undefined),EC50,D(3) dopamine receptor,> 1000 nM
C=CCN1CCOC(c2cccc(O)c2)C1 (centres undefined),EC50,D(3) dopamine receptor,1310 nM
same,EC50,D(2) dopamine receptor,> 100000 nM
CNC[C@H](O)c1cccc(O)c1 [PHENYLEPHRINE],clearance,[30],30 mL/min/kg
CCCN1CCOC(c2cccc(-c3ncc[nH]3)c2)C1 (centres undefined),EC50,D(3) dopamine receptor,> 1000 nM
same,EC50,D(2) dopamine receptor,> 10000 nM
CCCN1CCOC(c2cccc(OC(F)(F)F)c2)C1 (centres undefined),EC50,D(3) dopamine receptor,> 1000 nM
same,EC50,D(2) dopamine receptor,> 1000 nM
CCCN1CCOC(c2ccc(CO)c(O)c2)C1 (centres undefined),EC50,D(3) dopamine receptor,> 5900 nM
CCCN1CCOC(c2ccc(O)c(C#N)c2)C1 (centres undefined),EC50,D(3) dopamine receptor,> 1000 nM
CCCN1CCOC(c2cccc(-c3nnc[nH]3)c2)C1 (centres undefined),EC50,D(3) dopamine receptor,> 1000 nM
CCCN1CCOC(c2cc(O)cc(C#N)c2)C1 (centres undefined),EC50,D(3) dopamine receptor,> 10000 nM
CCCN1CCOC(c2ccc(O)c(N)c2)C1 (centres undefined),EC50,D(3) dopamine receptor,40 nM
CCCN1CCOC(c2cc(O)cc(C(N)=O)c2)C1 (centres undefined),EC50,D(3) dopamine receptor,> 10000 nM
CCCN1CCOC(c2ccc(O)c(NS(C)(=O)=O)c2)C1 (centres undefined),EC50,D(3) dopamine receptor,> 1000 nM
CCN1CCOC(c2cccc(O)c2)C1 (centres undefined),EC50,D(3) dopamine receptor,547 nM
same,EC50,D(2) dopamine receptor,> 30000 nM
CC(=O)NCCCCN1CCOC(c2cccc(O)c2)C1 (centres undefined),EC50,D(3) dopamine receptor,> 10000 nM
same,EC50,D(2) dopamine receptor,> 10000 nM
CCCN1CCO[C@H](c2cc(O)cc(O)c2)C1,EC50,D(3) dopamine receptor,32 nM
same,Emax,D(3) dopamine receptor,> 90%
same,clearance,[31],188 mL/min/kg
same,EC50,D(2) dopamine receptor,> 10000 nM
CCCN1CCOC(c2cccc(O)c2C)C1 (centres undefined),EC50,D(3) dopamine receptor,> 1000 nM
CCCN1CCOC(c2cccc(S(C)(=O)=O)c2)C1 (centres undefined),EC50,D(3) dopamine receptor,> 1000 nM
same,EC50,D(2) dopamine receptor,> 10000 nM

# From ChEMBL document CHEMBL1140586, “Design and synthesis of a functionally selective D3 agonist and its in vivo delivery via the intranasal route” (Bioorg Med Chem Lett, 2007)
